Publication PMC3351161 (Nucleic Acids Research, 2012)
Where no end group is shown, it is not given here. [ ]: non-standard residue; d: D form. pT = C[C@@H](OP(=O)(O)O)[C@H](N)C(=O)O

Legend:
Mdc1 [1] = test: Peptide pull-down from HeLa nuclear extract; type: binding, human; details: peptide coupled to magnetic beads, SDS-PAGE, western blot
RAD50 = test: Peptide pull-down from HeLa nuclear extract; type: binding, human; details: peptide coupled to magnetic beads; band at ∼150 kDa
MRE11 = test: Peptide pull-down from HeLa nuclear extract; type: binding, human; details: peptide coupled to magnetic beads; band at ∼80 kDa
[2] = test system: Mdc1 FHA domain (M-1 GST-fragment); test: Phosphopeptide pull-down with GST fragment M-1; type: binding, human; details: bacterially expressed GST-fusion
[3] = test system: Mdc1 BRCT domains (M-8 GST-fragment); test: Phosphopeptide pull-down with GST fragment M-8; type: binding, human; details: bacterially expressed GST-fusion
Mdc1 M-1, 1-124 = Mdc1 M-1, 1-124 (UniProt Q14676); test: peptide pull-down of purified GST fragment; details: reference: unphosphorylated peptide; sites T4
Mdc1 [4] = target: Mdc1 (UniProt Q14676); test: Strep-Tactin pull-down, SILAC LC-MS/MS; details: reference: wild type FHA fragment; sites T4
Chain of Mdc1 (UniProt Q14676) (Q14676 1-154 T4A): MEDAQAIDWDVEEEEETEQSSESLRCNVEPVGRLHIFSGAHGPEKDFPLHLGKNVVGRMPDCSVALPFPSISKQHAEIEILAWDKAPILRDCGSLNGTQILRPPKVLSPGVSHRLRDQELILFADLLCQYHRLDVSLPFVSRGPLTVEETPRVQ

Mdc1 1-800 = Mdc1 1-800 (UniProt Q14676); test: anti-Flag co-IP, anti-Myc blot; details: reference: wild type; sites T4
Mdc1 FHA domain = Mdc1 FHA domain (UniProt Q14676); test: ITC; details: reference: non-phosphorylated Thr-4 peptide; sites T4
SEC-MALS = target: the molecule itself; test: SEC-MALS
[5] = target: T1, Mdc1 fragment M-1 (amino acids 1–124), GST fusion (human, UniProt Q14676 1-124); test: pull-down
T1 sequence (looked up): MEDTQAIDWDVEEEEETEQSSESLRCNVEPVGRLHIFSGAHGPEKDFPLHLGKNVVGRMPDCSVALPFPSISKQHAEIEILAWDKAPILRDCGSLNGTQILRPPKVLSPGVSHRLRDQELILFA

Myc-tagged Mdc1 (1–800) = test: Co-immunoprecipitation of Flag- and Myc-tagged Mdc1; type: cell-based, human; details: transiently transfected 293T cells, anti-Flag IP, anti-Myc immunoblot
In short: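 Human Mdc1 residues 1–800, C-terminally tagged with HA/FLAG or Myc, in a pcDNA3.1(+) vector. HEK 293T cells grown in D-MEM with 10% FCS and streptomycin/penicillin (100 U/ml). Transfected with FuGene 6 or calcium phosphate. Immunoprecipitation on anti-FLAG M2 affinity gel; Myc-tagged partner detected by immunoblot with rabbit polyclonal c-Myc antibody.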

endogenous Mdc1 = test: Co-immunoprecipitation of Flag-tagged Mdc1; type: cell-based, human; details: 293T cells, with or without IR (10 Gy)
In short: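 HEK 293T cells in D-MEM with 10% FCS and streptomycin/penicillin were transfected (FuGene 6 or calcium phosphate) with FLAG-tagged human Mdc1 residues 1–800 in pcDNA3.1(+). IR was given in an X-ray cabinet at 5–10 Gy/min. Complexes were captured on anti-FLAG M2 affinity gel and probed for endogenous Mdc1.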

[6] = test system: Mdc1–FHA WT and T4A mutant domains; test: SILAC pull-down, wild-type versus T4A Mdc1–FHA domain after IR; type: binding, human; details: IR-treated cells
In short: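 U2OS cells stably carry a doxycycline-inducible, C-terminally Strep-tagged FHA domain (aa 1–154) or empty plasmid. They are SILAC-labelled (Lys0/Arg0, Lys4/Arg6, Lys8/Arg10) in dialyzed FBS, induced 16 h, then given 10 Gy IR for 30 min. Lysis in pH 7.5 Tris/NP-40 buffer with phosphatase and protease inhibitors, Strep-Tactin capture, pooled eluates on 4–20% SDS-PAGE, in-gel trypsin digestion. Analysis by nano-LC Orbitrap Velos MS and MaxQuant (FDR <1%). Read-out is normalized log2 SILAC ratios; 1:1:1 ratios count as background binders.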

Molecule: MED[pT]QAIDWDAE[KBtn] [pThr-4 phosphopeptide]
- Mdc1 pulled down from HeLa nuclear extract (Mdc1 [1]): efficiently pulled down
- Mdc1 pulled down from HeLa nuclear extract (Mdc1 [1]; listed as phosphopeptide): pulled down by the phosphopeptide only
- RAD50 pulled down from HeLa nuclear extract (RAD50): pulled down by the phosphopeptide only
- MRE11 pulled down from HeLa nuclear extract (MRE11): pulled down by the phosphopeptide only
- binding of FHA domain GST-fusion [2]: bound tightly and specifically
- binding of C-terminal BRCT-repeat region GST-fusion [3]: no significant interaction detectable

Molecule: Mdc1 1-12 (from UniProt Q14676) pThr-4 peptide
- binding against the reference (Mdc1 M-1, 1-124): stronger

Molecule: Mdc1 1-154 (from UniProt Q14676) T4A FHA fragment
- binding against the reference (Mdc1 [4]): weaker

Molecule: Mdc1 1-800 (from UniProt Q14676) T4A
- binding against the reference (Mdc1 1-800): weaker

Molecule: Mdc1 Thr-4 motif peptide (from UniProt Q14676) pThr-4 peptide
- binding against the reference (Mdc1 FHA domain): stronger

B1: wild-type Mdc1–FHA (27–138) (domain or fragment, human, UniProt Q14676 27-138, looked up)
chain: NVEPVGRLHIFSGAHGPEKDFPLHLGKNVVGRMPDCSVALPFPSISKQHAEIEILAWDKAPILRDCGSLNGTQILRPPKVLSPGVSHRLRDQELILFADLLCQYHRLDVSLP
- stoichiometry N (SEC-MALS): 2

Molecule: MED[pT]QAIDWDVE (peptide, UniProt Q14676 1-12, looked up)
- binding result [5]: binds

B2: Mdc1 (1–800): tagged N-terminal Mdc1 fragment lacking the BRCT domains (protein)
chain: MEDTQAIDWDVEEEEETEQSSESLRCNVEPVGRLHIFSGAHGPEKDFPLHLGKNVVGRMPDCSVALPFPSISKQHAEIEILAWDKAPILRDCGSLNGTQILRPPKVLSPGVSHRLRDQELILFADLLCQYHRLDVSLPFVSRGPLTVEETPRVQGETQPQRLLLAEDSEEEVDFLSERRMVKKSRTTSSSVIVPESDEEGHSPVLGGLGPPFAFNLNSDTDVEEGQQPATEEASSAARRGATVEAKQSEAEVVTEIQLEKDQPLVKERDNDTKVKRGAGNGVVPAGVILERSQPPGEDSDTDVDDDSRPPGRPAEVHLERAQPFGFIDSDTDAEEERIPATPVVIPMKKRKIFHGVGTRGPGAPGLAHLQESQAGSDTDVEEGKAPQAVPLEKSQASMVINSDTDDEEEVSAALTLAHLKESQPAIWNRDAEEDMPQRVVLLQRSQTTTERDSDTDVEEEELPVENREAVLKDHTKIRALVRAHSEKDQPPFGDSDDSVEADKSSPGIHLERSQASTTVDINTQVEKEVPPGSAIIHIKKHQVSVEGTNQTDVKAVGGPAKLLVVSLEEAWPLHGDCETDAEEGTSLTASVVADVRKSQLPAEGDAGAEWAAAVLKQERAHEVGAQGGPPVAQVEQDLPISRENLTDLVVDTDTLGESTQPQREGAQVPTGREREQHVGGTKDSEDNYGDSEDLDLQATQCFLENQGLEAVQSMEDEPTQAFMLTPPQELGPSHCSFQTTGTLDEPWEVLATQPFCLRESEDSETQPFDTHLEAYGPCLSPPRAIPGDQHPESPVHTEPM
modifications: left off: HA/FLAG on one copy and Myc on the other, C-terminal, kept
- interaction of Flag-tagged with Myc-tagged Mdc1 (1–800) (Myc-tagged Mdc1 (1–800)): efficiently interacted
- co-immunoprecipitation with endogenous Mdc1 (endogenous Mdc1): exclusively in extracts prepared from IR-treated cells

B3: RNF95: uncharacterized RING-finger domain protein (protein)
chain: MATSAPLRSLEEEVTCSICLDYLRDPVTIDCGHVFCRSCTTDVRPISGSRPVCPLCKKPFKKENIRPVWQLASLVENIERLKVDKGRQPGEVTREQQDAKLCERHREKLHYYCEDDGKLLCVMCRESREHRPHTAVLMEKAAQPHREKILNHLSTLRRDRDKIQGFQAKGEADILAALKKLQDQRQYIVAEFEQGHQFLREREEHLLEQLAKLEQELTEGREKFKSRGVGELARLALVISELEGKAQQPAAELMQDTRDFLNRYPRKKFWVGKPIARVVKKKTGEFSDKLLSLQRGLREFQGKLLRDLEYKTVSVTLDPQSASGYLQLSEDWKCVTYTSLYKSAYLHPQQFDCEPGVLGSKGFTWGKVYWEVEVEREGWSEDEEEGDEEEEGEEEEEEEEAGYGDGYDDWETDEDEESLGDEEEEEEEEEEEVLESCMVGVARDSVKRKGDLSLRPEDGVWALRLSSSGIWANTSPEAELFPALRPRRVGIALDYEGGTVTFTNAESQELIYTFTATFTRRLVPFLWLKWPGTRLLLRP
- interaction with wild-type compared to T4A FHA domain (in words) [6]: significantly increased in the wild-type compared to T4A FHA domain expressing cells
